Experimental data reported in ChEMBL document CHEMBL4004850, “Rational design of reversible inhibitors for trehalose 6-phosphate phosphatases” (Eur J Med Chem, 2017).

Key:
[1] = target: T1, Trehalose-phosphatase (Brugia malayi, UniProt A8NS89); assay: Competitive inhibition of Brugia malayi T6PP using T6P as substrate by Lineweaver-Burk plot analysis
T1 sequence (A8NS89 whole entry): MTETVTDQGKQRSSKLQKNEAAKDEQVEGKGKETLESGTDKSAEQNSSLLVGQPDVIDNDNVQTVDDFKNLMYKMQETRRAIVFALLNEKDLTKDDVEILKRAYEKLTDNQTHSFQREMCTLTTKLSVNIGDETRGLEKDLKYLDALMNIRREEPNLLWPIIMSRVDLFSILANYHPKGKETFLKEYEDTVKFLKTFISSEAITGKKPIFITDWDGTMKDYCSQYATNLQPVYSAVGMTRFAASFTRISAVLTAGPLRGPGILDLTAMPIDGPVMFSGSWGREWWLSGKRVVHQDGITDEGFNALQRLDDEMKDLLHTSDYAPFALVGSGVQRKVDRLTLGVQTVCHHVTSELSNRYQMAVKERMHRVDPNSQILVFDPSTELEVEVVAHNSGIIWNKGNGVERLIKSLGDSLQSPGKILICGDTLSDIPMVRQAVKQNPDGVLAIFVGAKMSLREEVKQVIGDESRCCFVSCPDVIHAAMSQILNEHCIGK
In short: (§1)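 Continuous phosphate-release assay (EnzChek, MESG/purine nucleoside phosphorylase) at 25 °C. Initial velocities of T6P hydrolysis by T6PP were taken at varied T6P with inhibitor at 0, Ki and 2×Ki. Km and Vmax come from double-reciprocal plots.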

[2] = Inhibition of Ascaris suum T6PP using T6P as substrate by Lineweaver-Burk plot analysis
[3] = Inhibition of Shigella boydii T6PP using T6P as substrate by Lineweaver-Burk plot analysis; in short: as §1
[4] = Inhibition of Salmonella typhimurium T6PP using T6P as substrate by Lineweaver-Burk plot analysis; set-up: species or system Salmonella enterica subsp. enterica serovar Typhimurium; in short: as §1
[5] = tested on: Shigella boydii; assay: Inhibition of Shigella boydii T6PP assessed as Vmax for substrate using T6P as substrate by Lineweaver-Burk plot analysis; in short: as §1
[6] = tested on: Shigella boydii; assay: Inhibition of Shigella boydii T6PP assessed as Km for substrate using T6P as substrate by Lineweaver-Burk plot analysis; in short: as §1
[7] = tested on: Ascaris suum; assay: Inhibition of Ascaris suum T6PP assessed as Vmax for substrate using T6P as substrate by Lineweaver-Burk plot analysis; in short: as §1
[8] = tested on: Ascaris suum; assay: Inhibition of Ascaris suum T6PP assessed as Km for substrate using T6P as substrate by Lineweaver-Burk plot analysis; in short: as §1
[9] = tested on: Salmonella enterica subsp. enterica serovar Typhimurium; assay: Inhibition of Salmonella typhimurium T6PP assessed as Vmax for substrate using T6P as substrate by Lineweaver-Burk plot analysis; in short: as §1
[10] = tested on: Salmonella enterica subsp. enterica serovar Typhimurium; assay: Inhibition of Salmonella typhimurium T6PP assessed as Km for substrate using T6P as substrate by Lineweaver-Burk plot analysis; in short: as §1
[11] = target: T2, Trehalose-phosphatase (Brugia malayi) (UniProt A8NS89); assay: Inhibition of Brugia malayi T6PP using T6P as substrate assessed as fraction of enzyme unbound with compound by measuring ratio of initial velocities of T6P substrate hydrolysis in presence and absence of compound at 1 mM […] by BioMol green dye based HTS assay
T2 sequence (whole entry): T1 sequence (A8NS89 whole entry)

[12] = tested on: Ascaris suum; assay: Inhibition of Ascaris suum T6PP using T6P as substrate assessed as fraction of enzyme unbound with compound by measuring ratio of initial velocities of T6P substrate hydrolysis in presence and absence of compound at 1 mM after 5 mins by BioMol green dye based HTS assay
In short: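 T6P is at half saturation ([T6P] = Km), with and without 1 mM inhibitor, at 25 °C. Released phosphate is detected with dye (30 min incubation) by A625. The reported value is V_I/V, the initial-velocity ratio.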

[13] = tested on: Shigella boydii; assay: Inhibition of Shigella boydii T6PP using T6P as substrate assessed as fraction of enzyme unbound with compound by measuring ratio of initial velocities of T6P substrate hydrolysis in presence and absence of compound at 1 mM after 5 mins by BioMol green dye based HTS assay
In short: (§2)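 Freshly purified St-T6PP or Sb-T6PP (5–25 nM) in 50 mM Hepes pH 7.5, 25 mM NaCl, 2 mM MgCl₂, 5% glycerol at 25 °C. T6P at half saturation (Km) for each enzyme. Hydrolysis rate was compared with and without 1 mM inhibitor; phosphate read at 625 nm after 30 min incubation. The ratio VI/V gives the fraction of enzyme not inhibitor-bound.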

[14] = tested on: Salmonella enterica subsp. enterica serovar Typhimurium; assay: Inhibition of Salmonella typhimurium T6PP using T6P as substrate assessed as fraction of enzyme unbound with compound by measuring ratio of initial velocities of T6P substrate hydrolysis in presence and absence of compound at 1 mM after 5 mins by BioMol green dye based HTS assay; in short: as §2
[15] = target: T1, Trehalose-phosphatase; assay: Reversible competitive inhibition of Brugia malayi T6PP using T6P as substrate by Lineweaver-Burk plot analysis

Structure (SMILES)	Ratio [11]	Ratio [12]	Ratio [13]	Ratio [14]	further results
CCCCCCc1ccc(O[C@H]2O[C@H](COS(=O)(=O)O)[C@@H](O)[C@H](O)[C@H]2O)cc1					Ki [1]: 80 to 82 µM; Ki [2]: 350 µM; Ki [3]: 78 µM; Ki [4]: 280 µM; Vmax [5]: 0.541 µM/s; Km [6]: 239 µM; Vmax [7]: 0.631 µM/s; Km [8]: 353 µM; Vmax [9]: 0.495 µM/s; Km [10]: 394 µM
CC(=O)Nc1ccc(O[C@@H]2O[C@H](COS(=O)(=O)O)[C@@H](O)[C@H](O)[C@H]2O)cc1	0.87	0.9	0.88	0.85	
O=S(=O)(O)OC[C@H]1O[C@H](O)[C@H](O)[C@@H](O)[C@@H]1O	0.93	0.94	0.75	0.84	
OC[C@H]1O[C@H](O[C@H]2O[C@H](CO)[C@@H](O)[C@H](O)[C@H]2O)[C@H](O)[C@@H](O)[C@@H]1O [TREHALOSE]	0.98	0.97	1.01	0.88	Ki [1]: > 10000 µM
O=S(=O)(O)OC[C@H]1O[C@@H](Oc2cccc(CO)c2)[C@H](O)[C@@H](O)[C@@H]1O	0.69	0.63	0.46	0.77	
OC[C@H]1O[C@H](Oc2ccccc2)[C@H](O)[C@@H](O)[C@@H]1O	0.96	0.97	0.86	1	
O=S(=O)(O)OC[C@H]1O[C@@H](Oc2ccc(-c3ccccc3)cc2)[C@H](O)[C@@H](O)[C@@H]1O	0.58	0.9	0.84	0.85	Ki [2]: 1800 µM; Vmax [7]: 0.436 µM/s; Km [8]: 290 µM
CCCCCCc1ccc(O[C@@H]2O[C@H](COS(=O)(=O)O)[C@@H](O)[C@H](O)[C@H]2O)cc1					Ki [1]: 200 µM; Ki [2]: 200 µM; Ki [3]: 140 µM; Ki [4]: > 400 µM; Vmax [5]: 0.534 µM/s; Km [6]: 231 µM
O=S(=O)(O)OC[C@H]1O[C@H](OCc2ccccc2)[C@H](O)[C@@H](O)[C@@H]1O	0.07	0.86	0.74	0.47	Ki [1]: 160 µM
CCCCCCCCc1ccc(O[C@@H]2O[C@H](COS(=O)(=O)O)[C@@H](O)[C@H](O)[C@H]2O)cc1	0.07	0.02	0.04	0.01	Ki [1]: 60 to 61 µM; Ki [2]: 180 µM; Ki [3]: 13 µM; Ki [4]: 120 µM; Vmax [5]: 0.495 µM/s; Km [6]: 222 µM; Vmax [7]: 0.343 µM/s; Km [8]: 336 µM; Vmax [9]: 0.183 µM/s; Km [10]: 428 µM
O=Cc1cccc(O[C@@H]2O[C@H](COS(=O)(=O)O)[C@@H](O)[C@H](O)[C@H]2O)c1	1.05	0.78	0.81	0.95	
CO[C@H]1O[C@H](COS(=O)(=O)O)[C@@H](O)[C@H](O)[C@H]1OCc1ccccc1	0.53	0.96	1	0.95	
CCCCCCCCO[C@@H]1O[C@H](COS(=O)(=O)O)[C@@H](O)[C@H](O)[C@H]1O	0.72	0.9	0.79	0.54	
OC[C@H]1O[C@@H](Oc2ccccc2)[C@H](O)[C@@H](O)[C@@H]1O	1.12	1	0.9	0.87	
OC[C@H]1O[C@@H](n2cc(-c3ccccc3)nn2)[C@H](O)[C@@H](O)[C@@H]1O	0.85	0.96	1	0.9	
O=S(=O)(O)OC[C@H]1O[C@H](Oc2ccccc2)[C@H](O)[C@@H](O)[C@@H]1O	0.42	0.71	0.76	0.64	Ki [15]: 320 µM
O=S(=O)(O)OC[C@H]1O[C@@H](Oc2ccc(CO)cc2)[C@H](O)[C@@H](O)[C@@H]1O	0.68	0.76	0.67	0.79	

Structure (SMILES)	Ratio [11]	Ratio [12]	Ratio [13]	Ratio [14]	further results
O=[N+]([O-])c1ccc(O[C@@H]2O[C@H](COS(=O)(=O)O)[C@@H](O)[C@H](O)[C@H]2O)cc1	0.64	0.83	0.77	0.68	
OC[C@H]1O[C@@H](NC(=S)Nc2ccccc2)[C@H](O)[C@@H](O)[C@@H]1O	0.99	0.81	0.92	1.09	
O=S(=O)(O)OC[C@H]1O[C@@H](n2cc(-c3ccccc3)nn2)[C@H](O)[C@@H](O)[C@@H]1O	0.98	0.76	0.9	0.97	
CO[C@H]1O[C@H](COS(=O)(=O)O)[C@@H](O)[C@H](OCc2ccccc2)[C@H]1O	0.67	1.04	0.84	0.99	
O=Cc1ccc(O[C@@H]2O[C@H](COS(=O)(=O)O)[C@@H](O)[C@H](O)[C@H]2O)cc1	1	0.81	1.06	0.87	
NS(=O)(=O)OCc1cccc(N[C@@H]2O[C@H](CO)[C@@H](O)[C@H](O)[C@H]2O)c1	1.05	0.96	0.85	1	
O=S(=O)(O)OC[C@H]1O[C@@H](Oc2cccc3ccccc23)[C@H](O)[C@@H](O)[C@@H]1O	0.85	0.91	0.85	0.8	
OC[C@H]1O[C@@H](Nc2ccccc2)[C@H](O)[C@@H](O)[C@@H]1O	1	0.97	0.92	0.77	
CO[C@H]1O[C@H](COS(=O)(=O)O)[C@@H](O)[C@H](O)[C@H]1O	0.8	1.07	1	1.04	
O=S(=O)(O)OC[C@H]1O[C@@H](Oc2ccccc2CO)[C@H](O)[C@@H](O)[C@@H]1O	0.89	0.9	0.85	0.73	
Nc1ccc(O[C@@H]2O[C@H](COS(=O)(=O)O)[C@@H](O)[C@H](O)[C@H]2O)cc1	0.63	0.74	1.03	0.94	
O=S(=O)(O)OC[C@H]1O[C@@H](Oc2ccc(F)c(F)c2)[C@H](O)[C@@H](O)[C@@H]1O	0.74	0.88	0.92	0.89	
COc1cc(C=O)cc(OC)c1O[C@@H]1O[C@H](COS(=O)(=O)O)[C@@H](O)[C@H](O)[C@H]1O	0.55	0.94	1	0.96	
O=Cc1ccccc1O[C@@H]1O[C@H](COS(=O)(=O)O)[C@@H](O)[C@H](O)[C@H]1O	0.79	0.99	0.96	0.85	
O=S(=O)(O)OCc1cccc(O[C@@H]2O[C@H](CO)[C@@H](O)[C@H](O)[C@H]2O)c1	0.59	0.98	0.8	0.85	
CO[C@H]1O[C@H](COS(=O)(=O)O)[C@@H](OCc2ccccc2)[C@H](O)[C@H]1O	0.68	0.99	0.95	0.97	
O=S(=O)(O)OC[C@H]1O[C@H](O[C@H]2O[C@H](CO)[C@@H](O)[C@H](O)[C@H]2O)[C@H](O)[C@@H](O)[C@@H]1O	0.13	0.21	0.22	0.01	Ki [1]: 80 µM; Ki [2]: 50 µM; Ki [3]: 330 µM; Ki [4]: 180 µM
